# Reference: paper PMC7113734 (Antiviral Research, 2016)
# “And” between values parts separate entries of the source, which are not always exact repeats. Equal entries are not always repeated. “Also recorded” adds a separate entry of the source.
# Tests used:
# HIVIIIB = assay: Virucidal assay; format: cell-based, HIV-1; conditions: virions treated 20 min, washed, CEM-SS cells
# In short: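 Test compound incubated with undiluted HIV-1 IIIB for 20 min at 37 °C. Virus pelleted at 13,800 rpm, 4 °C, 90 min, then washed five times with culture medium. Pellet resuspended in RPMI to the predetermined titer of untreated virus and used to infect CEM-SS cells for 6 days at 37 °C/5% CO2. Infectivity read by XTT cell viability.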
# [1] = Fourteen-day repeat dose toxicity study; format: in vivo, Sprague-Dawley rats; conditions: rats
# In short: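 Thirty-two Sprague-Dawley rats in four groups of 8, alongside a control article. Daily oral gavage for 14 days at 500, 1000 or 2000 mg/kg, given as suspension in 2% CMC-Na in water. Per group, 4 main animals necropsied Day 15 and 4 recovery animals Day 29. Blood for clinical pathology taken before sacrifice. Endpoints: clinical observations, body weight, food consumption, clinical chemistry, hematology, coagulation, urinalysis, organ weights, gross and microscopic pathology.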
# [2] = Maximum tolerated dose, single oral administration; format: in vivo, Sprague-Dawley rats; conditions: single oral 750, 1000, 1500, 2000 mg/kg; rats
# In short: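 Single oral gavage in Sprague-Dawley rats, 8 per group (4 female, 4 male). Doses of 750, 1000, 1500 or 2000 mg/kg given in 5% DMSO/70% PEG400 in water, or 2000 mg/kg in 2% CMC-Na in water. Dose volume 10 mL/kg, or 20 mL/kg at 2000 mg/kg. Four-day observation after dosing: cageside and clinical signs, body weight, food consumption.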
# [3] = system: Venezuelan equine encephalitis virus; format: cell-based
# rift valley fever virus = assay: microbe, parasite or virus in culture; format: cell-based
# [4] = system: influenza A virus type H1N1; assay: DMID antiviral screening, influenza A; format: cell-based
# [5] = system: respiratory syncytial virus; assay: DMID antiviral screening, RSV; format: cell-based
# SARS corona virus = assay: organism not typed; format: cell-based
# tacaribe virus = assay: microbe, parasite or virus in culture; format: cell-based; conditions: Mammarenavirus tacaribeense
smiles,measurement,setting,value
"CCCC(=O)OCSc1ccccc1C(=O)NCCC(N)=O [NS1040, ((2-((3-amino-3-oxopropyl)carbamoyl)phenyl)thio)methyl butyrate]",concentration reducing infectivity of HIV virions (virucidal),HIVIIIB,50 µM and > 50 µM
same,urine observation in repeat dose study,[1]; at the higher doses,cloudy urine samples were noted for some of the rats
same,toxicity in repeat dose study,"[1]; oral 500, 1000, 2000 mg/kg for 14 consecutive days",no toxicity observed; also recorded: non-toxic
same,toxicity in MTD study,[2],did not exhibit any toxicity at any dose
"NC(=O)CCNC(=O)c1ccccc1S [MDH-1-38, N-(3-amino-3-oxopropyl)-2-mercaptobenzamide]",antiviral activity,[3],failed to show any activity
same,EC50,rift valley fever virus,~20 µM
same,antiviral activity,[4],failed to show any activity
same,antiviral activity,[5],failed to show any activity
same,EC50,SARS corona virus,~20 µM
same,EC50,tacaribe virus,~20 µM
